# Measurements gathered from unrelated publications.
# Target: Interleukin-1 receptor-associated kinase 4 (IRAK4, Homo sapiens, UniProt Q9NWZ3)
# One construct used (Q9NWZ3 1-460): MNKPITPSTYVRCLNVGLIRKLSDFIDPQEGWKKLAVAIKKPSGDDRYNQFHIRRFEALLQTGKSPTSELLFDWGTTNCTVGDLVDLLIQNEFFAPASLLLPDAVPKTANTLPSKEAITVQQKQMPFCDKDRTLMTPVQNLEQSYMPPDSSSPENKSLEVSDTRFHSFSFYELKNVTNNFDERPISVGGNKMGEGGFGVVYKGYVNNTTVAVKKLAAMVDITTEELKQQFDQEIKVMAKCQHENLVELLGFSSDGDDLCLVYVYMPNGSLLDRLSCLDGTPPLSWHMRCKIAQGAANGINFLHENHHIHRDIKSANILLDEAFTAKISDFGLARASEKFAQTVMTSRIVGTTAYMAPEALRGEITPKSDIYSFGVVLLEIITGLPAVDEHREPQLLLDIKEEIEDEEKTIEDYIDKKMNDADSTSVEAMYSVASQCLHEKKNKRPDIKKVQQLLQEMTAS
Compound,assay,conditions,remaining binding [%]
CN([C@@H]1CCc2c(CC(=O)O)c3cc(S(C)(=O)=O)ccc3n2C1)S(=O)(=O)c1ccc(F)cc1,"cell-free assay, competition with immobilised ligand",1 µM,95
FC(F)(F)Oc1cccc(-c2cnc3ccc(-c4ccncc4)nn23)c1,"cell-free assay, competition with immobilised ligand",5 µM,1.6
Cn1cc(Cl)c2c(Oc3c(F)cc(Nc4cc(Cl)nc(N)n4)cc3F)ccnc21,"cell-free assay, competition with immobilised ligand",0.1 µM,90
N[C@@H]1CCN(c2nccc(-c3cnn4ncccc34)n2)C1,binding,1 µM,99
Cc1cnc(Nc2ccc(C(=O)N3CCC(N4CCCC4)CC3)cc2)nc1-c1cc2ccccc2s1,"binding, competition with immobilised ligand",1 µM,45
C[C@@H]1CCN(c2nccc(-c3cnn4ncccc34)n2)C1,binding,1 µM,100
C[C@H](c1ccnc(Nc2nc3ccc(-c4cc(N(C)C)ncn4)cc3[nH]2)c1)N1CCN(C(=O)CC(F)(F)F)CC1,"cell-free assay, competition with immobilised ligand",0.1 µM,100
CNC(=O)[C@@H]1CC[C@@H](n2c(-c3ccc4cnccc4c3)nc3ccc(C(=O)NCc4cccc(C(N)=O)c4)cc32)C1,"binding, competition with immobilised ligand",1 µM,100
O=C(c1ccc(Nc2ncc(Cl)c(-c3cc4ccccc4s3)n2)cc1)N1CCC(N2CCCC2)CC1,"binding, competition with immobilised ligand",1 µM,57
CC1CCCN1c1nccc(-c2cnn3ncccc23)n1 (centres unmarked),binding,1 µM,84
O=C(O)[C@H]1[C@H](Cn2nnc3ccccc3c2=O)CC[C@@H]1C(=O)c1ccc(OCCC2CCOCC2)cc1,"cell-free assay, competition with immobilised ligand",1 µM,76
O=C(c1ccc(Nc2nccc(-c3cc4ccccc4s3)n2)cc1)N1CCC(N2CCCC2)CC1,"binding, competition with immobilised ligand",1 µM,100
O=C(Nc1ccc(Oc2ccc(F)cc2)cc1)N1CCc2ncccc2[C@H]1c1ccc(F)cc1,"cell-free assay, competition with immobilised ligand",1 µM,96
COc1cnc(Nc2cccc(S(N)(=O)=O)c2)nc1N1CCN(c2ccccc2)C(=O)C1,"binding, competition with immobilised ligand",1 µM,88
CN(C)c1ncc(F)c(-c2cnn3ncccc23)n1,binding,1 µM,69
CCN1CCN(Cc2ccc(C(=O)Nc3ccc(C)c(Oc4ccc5c(c4)CC(=O)N5)c3)cc2C(F)(F)F)CC1,"binding, competition with immobilised ligand",1 µM,84
CN(CCCC(F)(F)F)c1nccc(-c2cnn3ncccc23)n1,binding,1 µM,100
O=C(Nc1c[nH]nc1C(=O)NC1CCNCC1)c1cc(F)cc(F)c1,"binding, competition with immobilised ligand",1 µM,100
CN(C)c1nccc(-c2cnn3ncccc23)n1,binding,1 µM,73
CCS(=O)(=O)c1cc2cc(C[C@](O)(CC(C)(C)c3ccc(F)cc3C(N)=O)C(F)(F)F)[nH]c2cn1,"cell-free assay, competition with immobilised ligand",1 µM,100
